# Reference: ChEMBL document CHEMBL3425479, “Discovery, synthesis, and molecular pharmacology of selective positive allosteric modulators of the δ-opioid receptor” (J Med Chem, 2015)
# Activity calls are given as the source filed them. The rule behind the calls is not given here.
# Test system: CHO
# Test: Induction of ERK1 phosphorylation in delta receptor deficient CHO cells
# Assay type: cell-based
# Details: Cricetulus griseus
# In short: (§1)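 Parental CHO cells lacking δ receptor, test compound added alone. Cells serum-starved overnight in DMEM, then stimulated at 37 °C. Phospho-ERK1/2 measured in lysates by AlphaScreen SureFire. Basal in serum-free medium was set as 0% and 10% serum response as 100%.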
row,Structure (SMILES),Activity
1,Cc1ccccc1COc1ccc(C2C3=C(CC(C)(C)CC3=O)OC3=C2C(=O)CC(C)(C)C3)cc1,inactive

# Test system: not listed separately
# Test: Solubility of the compound in HBSS/HEPES/FBS assessed as particulate matter formation at >3 uM by nephelometric analysis
# Assay type: physicochemical
# Details: buffer
row,Structure (SMILES),solubility
1,Cc1ccccc1COc1ccc(C2C3=C(CC(C)(C)CC3=O)OC3=C2C(=O)CC(C)(C)C3)cc1,Insoluble
2,CC1(C)CC(=O)C2=C(C1)OC1=C(C(=O)CC(C)(C)C1)C2c1ccc(OCc2ccccc2Br)cc1,Insoluble

# Biological target: T1, Delta-type opioid receptor (Homo sapiens, UniProt P41143)
# T1 sequence (P41143 whole entry): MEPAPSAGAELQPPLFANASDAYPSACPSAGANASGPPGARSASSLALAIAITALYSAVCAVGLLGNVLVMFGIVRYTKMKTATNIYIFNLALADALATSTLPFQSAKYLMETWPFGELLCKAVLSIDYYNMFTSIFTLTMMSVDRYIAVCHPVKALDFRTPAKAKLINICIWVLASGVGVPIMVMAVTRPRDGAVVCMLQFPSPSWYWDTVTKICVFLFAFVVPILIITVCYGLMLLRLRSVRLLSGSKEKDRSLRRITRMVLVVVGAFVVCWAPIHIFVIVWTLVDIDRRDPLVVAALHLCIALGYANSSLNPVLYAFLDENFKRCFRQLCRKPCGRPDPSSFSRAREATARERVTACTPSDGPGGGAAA
# Details: CHO
row,Structure (SMILES),log(activity)
1,C=CCN1C[C@H](C)N([C@H](c2ccc(C(=O)N(CC)CC)cc2)c2cccc(OC)c2)C[C@H]1C,0.86

# Test system: CHO
# Test: Selectivity ratio of EC50 for human mu opioid receptor-1 expressed in CHO cells to EC50 for human delta opioid receptor-1 expressed in CHO cells
# Assay type: cell-based
# Details: not given
# In short: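 The δ/μ potency ratio is built from PAM-mode β-arrestin EC50 values in PathHunter CHO-OPRD1 and CHO-OPRM1 cells. […] Incubation was 90 min at room temperature with luminescence read-out.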
row,Structure (SMILES),Ratio EC50
1,Cc1cccc(COc2ccc(C3C4=C(CC(C)(C)CC4=O)OC4=C3C(=O)CC(C)(C)C4)cc2)c1,15
2,Cc1ccc(COc2ccc(C3C4=C(CC(C)(C)CC4=O)OC4=C3C(=O)CC(C)(C)C4)cc2)cc1,13
3,CC1(C)CC(=O)C2=C(C1)OC1=C(C(=O)CC(C)(C)C1)C2c1ccc(OCc2ccccc2CO)cc1,10
4,CC1(C)CC(=O)C2=C(C1)OC1=C(C(=O)CC(C)(C)C1)C2c1ccc(OCc2ccccc2OC(F)(F)F)cc1,7
5,CC1(C)CC(=O)C2=C(C1)OC1=C(C(=O)CC(C)(C)C1)C2c1ccc(OCc2ccccc2)cc1,30
6,CC1(C)CC(=O)C2=C(C1)OC1=C(C(=O)CC(C)(C)C1)C2c1ccc(OCc2ccccc2OC(F)F)cc1,15
7,CC1(C)CC(=O)C2=C(C1)OC1=C(C(=O)CC(C)(C)C1)C2c1ccc(OCc2cccc(F)c2)cc1,7
8,CC1(C)CC(=O)C2=C(C1)OC1=C(C(=O)CC(C)(C)C1)C2c1ccc(OCc2ccccc2S(C)(=O)=O)cc1,6

# Biological target: T1, Delta-type opioid receptor
# Details: CHO
# Remark: another data set of the same source
row,Structure (SMILES),log(activity)
1,CN1CC[C@]2(c3cccc(O)c3)Cc3nc4ccccc4cc3C[C@H]2C1,0.22
2,C=CCN1C[C@H](C)N([C@H](c2ccc(C(=O)N(CC)CC)cc2)c2cccc(OC)c2)C[C@H]1C,1.06

# Test system: not listed separately
# Test: Solubility of the compound in phosphate buffered saline assessed as particulate matter formation at >1 uM by nephelometric analysis
# Assay type: physicochemical
# Details: buffer
row,Structure (SMILES),solubility
1,Cc1ccccc1COc1ccc(C2C3=C(CC(C)(C)CC3=O)OC3=C2C(=O)CC(C)(C)C3)cc1,Insoluble
2,CC1(C)CC(=O)C2=C(C1)OC1=C(C(=O)CC(C)(C)C1)C2c1ccc(OCc2ccccc2Br)cc1,Insoluble

# Biological target: Mu-type opioid receptor (Homo sapiens, UniProt P35372)
# Sequence (P35372 whole entry): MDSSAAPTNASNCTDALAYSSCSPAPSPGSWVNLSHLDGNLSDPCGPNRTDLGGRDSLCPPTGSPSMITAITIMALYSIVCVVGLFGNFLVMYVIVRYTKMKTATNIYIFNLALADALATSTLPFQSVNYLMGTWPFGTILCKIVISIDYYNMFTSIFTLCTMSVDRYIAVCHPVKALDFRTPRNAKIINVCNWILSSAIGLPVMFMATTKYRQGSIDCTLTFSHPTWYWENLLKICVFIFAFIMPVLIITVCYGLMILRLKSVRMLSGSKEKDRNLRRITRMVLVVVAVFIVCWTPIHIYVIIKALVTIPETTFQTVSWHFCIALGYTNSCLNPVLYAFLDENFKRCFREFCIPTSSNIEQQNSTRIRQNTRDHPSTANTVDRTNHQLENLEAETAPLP
# Test: Positive allosteric modulation of human mu opioid receptor-1 expressed in CHO cells assessed as potentiation of endomorphin 1-induced response after 90 mins by beta-arrestin recruitment assay
# Assay type: cell-based
# Details: not given
Structure (SMILES),EC50,Emax
Cc1cccc(COc2ccc(C3C4=C(CC(C)(C)CC4=O)OC4=C3C(=O)CC(C)(C)C4)cc2)c1,3000 nM,120%
Cc1ccc(COc2ccc(C3C4=C(CC(C)(C)CC4=O)OC4=C3C(=O)CC(C)(C)C4)cc2)cc1,4000 nM,65%
CC1(C)CC(=O)C2=C(C1)OC1=C(C(=O)CC(C)(C)C1)C2c1ccc(OCc2ccccc2CO)cc1,10000 nM,112%
CC1(C)CC(=O)C2=C(C1)OC1=C(C(=O)CC(C)(C)C1)C2c1ccc(OCc2ccccc2OC(F)(F)F)cc1,2000 nM,111%
CC1(C)CC(=O)C2=C(C1)OC1=C(C(=O)CC(C)(C)C1)C2c1ccc(OCc2ccccc2)cc1,6000 nM,130%
CC1(C)CC(=O)C2=C(C1)OC1=C(C(=O)CC(C)(C)C1)C2c1ccc(OCc2ccccc2OC(F)F)cc1,3000 nM,80%
CC1(C)CC(=O)C2=C(C1)OC1=C(C(=O)CC(C)(C)C1)C2c1ccc(OCc2ccccc2C(F)(F)F)cc1,> 10000 nM,> 20%
CC1(C)CC(=O)C2=C(C1)OC1=C(C(=O)CC(C)(C)C1)C2c1ccc(OCc2cccc(F)c2)cc1,7000 nM,182%
CC1(C)CC(=O)C2=C(C1)OC1=C(C(=O)CC(C)(C)C1)C2c1ccc(OCc2ccccc2Cl)cc1,> 10000 nM,> 100%
CC1(C)CC(=O)C2=C(C1)OC1=C(C(=O)CC(C)(C)C1)C2c1ccc(OCc2ccccc2S(C)(=O)=O)cc1,5000 nM,42%

# Biological target: T1, Delta-type opioid receptor
# Details: CHO
# Remark: another data set of the same source
row,Structure (SMILES),pKA
1,C=CCN1C[C@H](C)N([C@H](c2ccc(C(=O)N(CC)CC)cc2)c2cccc(OC)c2)C[C@H]1C,7.7

# Biological target: T1, Delta-type opioid receptor
# Details: CHO
# Remark: another data set of the same source
row,Structure (SMILES),pKA
1,C=CCN1C[C@H](C)N([C@H](c2ccc(C(=O)N(CC)CC)cc2)c2cccc(OC)c2)C[C@H]1C,6.38

# Biological target: T1, Delta-type opioid receptor
# Details: CHO
# Remark: another data set of the same source
row,Structure (SMILES),pKA
1,CN1CC[C@]2(c3cccc(O)c3)Cc3nc4ccccc4cc3C[C@H]2C1,7.6
2,C=CCN1C[C@H](C)N([C@H](c2ccc(C(=O)N(CC)CC)cc2)c2cccc(OC)c2)C[C@H]1C,7.7

# Biological target: T1, Delta-type opioid receptor
# Details: CHO
# Remark: another data set of the same source
row,Structure (SMILES),pKA
1,CN1CC[C@]2(c3cccc(O)c3)Cc3nc4ccccc4cc3C[C@H]2C1,8.4
2,C=CCN1C[C@H](C)N([C@H](c2ccc(C(=O)N(CC)CC)cc2)c2cccc(OC)c2)C[C@H]1C,7.7

# Test system: CHO
# Test: Induction of ERK2 phosphorylation in delta receptor deficient CHO cells
# Assay type: cell-based
# Details: Cricetulus griseus
# In short: as §1
row,Structure (SMILES),Activity
1,Cc1ccccc1COc1ccc(C2C3=C(CC(C)(C)CC3=O)OC3=C2C(=O)CC(C)(C)C3)cc1,inactive

# Biological target: T1, Delta-type opioid receptor
# Test: Agonist activity at human delta opioid receptor-1 expressed in CHO cells after 90 mins by beta-arrestin recruitment assay
# Assay type: cell-based
# Details: not given
# In short: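 PathHunter CHO cells (OPRD1 or OPRM1) plated overnight at 37 °C in F-12 with 10% FBS and 25 mM HEPES. […] Incubated 90 min at room temperature, then luminescence read 1 h after detection reagent.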
row,Structure (SMILES),Activity
1,Cc1cccc(COc2ccc(C3C4=C(CC(C)(C)CC4=O)OC4=C3C(=O)CC(C)(C)C4)cc2)c1,inactive
2,Cc1ccc(COc2ccc(C3C4=C(CC(C)(C)CC4=O)OC4=C3C(=O)CC(C)(C)C4)cc2)cc1,inactive
3,CC1(C)CC(=O)C2=C(C1)OC1=C(C(=O)CC(C)(C)C1)C2c1ccc(OCc2ccccc2CO)cc1,inactive
4,CC1(C)CC(=O)C2=C(C1)OC1=C(C(=O)CC(C)(C)C1)C2c1ccc(OCc2ccccc2OC(F)(F)F)cc1,inactive
5,CC1(C)CC(=O)C2=C(C1)OC1=C(C(=O)CC(C)(C)C1)C2c1ccc(OCc2ccccc2)cc1,inactive
6,CC1(C)CC(=O)C2=C(C1)OC1=C(C(=O)CC(C)(C)C1)C2c1ccc(OCc2ccccc2OC(F)F)cc1,inactive
7,CC1(C)CC(=O)C2=C(C1)OC1=C(C(=O)CC(C)(C)C1)C2c1ccc(OCc2ccccc2C(F)(F)F)cc1,inactive
8,CC1(C)CC(=O)C2=C(C1)OC1=C(C(=O)CC(C)(C)C1)C2c1ccc(OCc2cccc(F)c2)cc1,inactive
9,CC1(C)CC(=O)C2=C(C1)OC1=C(C(=O)CC(C)(C)C1)C2c1ccc(OCc2ccccc2Cl)cc1,inactive
10,CC1(C)CC(=O)C2=C(C1)OC1=C(C(=O)CC(C)(C)C1)C2c1ccc(OCc2ccccc2S(C)(=O)=O)cc1,inactive

# Test system: CHO
# Test: Effect on delta receptor deficient CHO cells assessed as inhibition of cAMP accumulation
# Assay type: functional, cell-based
# Details: Cricetulus griseus
# In short: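 Parental CHO cells lacking δ receptor, test compound added alone. Cells in HBSS + 25 mM HEPES + 0.05% BSA, 2000 cells/well, with forskolin at 2 μM final. Incubated 45 min at rt. cAMP measured by TR-FRET (665/615 nm ratio) against a cAMP standard curve run alongside.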
row,Structure (SMILES),Activity
1,Cc1ccccc1COc1ccc(C2C3=C(CC(C)(C)CC3=O)OC3=C2C(=O)CC(C)(C)C3)cc1,inactive

# Biological target: T1, Delta-type opioid receptor
# Test: Positive allosteric modulation of human delta opioid receptor-1 expressed in CHO cells assessed as potentiation of leu-enkephalin-induced response after 90 mins by beta-arrestin recruitment assay
# Assay type: cell-based
# Details: not given
row,Structure (SMILES),EC50
1,Cc1cccc(COc2ccc(C3C4=C(CC(C)(C)CC4=O)OC4=C3C(=O)CC(C)(C)C4)cc2)c1,200 nM
2,Cc1ccc(COc2ccc(C3C4=C(CC(C)(C)CC4=O)OC4=C3C(=O)CC(C)(C)C4)cc2)cc1,300 nM
3,CC1(C)CC(=O)C2=C(C1)OC1=C(C(=O)CC(C)(C)C1)C2c1ccc(OCc2ccc(F)cc2)cc1,100 nM
4,CC1(C)CC(=O)C2=C(C1)OC1=C(C(=O)CC(C)(C)C1)C2c1ccc(OCc2ccccc2CO)cc1,1000 nM
5,CC1(C)CC(=O)C2=C(C1)OC1=C(C(=O)CC(C)(C)C1)C2c1ccc(OCc2ccccc2OC(F)(F)F)cc1,300 nM
6,CC1(C)CC(=O)C2=C(C1)OC1=C(C(=O)CC(C)(C)C1)C2c1ccc(OCc2ccccc2OC(F)F)cc1,200 nM
7,CC1(C)CC(=O)C2=C(C1)OC1=C(C(=O)CC(C)(C)C1)C2c1ccc(OCc2ccccc2C(F)(F)F)cc1,> 10000 nM
8,CC1(C)CC(=O)C2=C(C1)OC1=C(C(=O)CC(C)(C)C1)C2c1ccc(OCc2cccc(F)c2)cc1,1000 nM
9,CC1(C)CC(=O)C2=C(C1)OC1=C(C(=O)CC(C)(C)C1)C2c1ccc(OCc2ccccc2F)cc1,100 nM
10,CC1(C)CC(=O)C2=C(C1)OC1=C(C(=O)CC(C)(C)C1)C2c1ccc(OCc2ccccc2Cl)cc1,300 nM
11,CC1(C)CC(=O)C2=C(C1)OC1=C(C(=O)CC(C)(C)C1)C2c1ccc(OCc2ccccc2S(C)(=O)=O)cc1,900 nM
12,CC1(C)CC(=O)C2=C(C1)OC1=C(C(=O)CC(C)(C)C1)C2c1ccc(OCc2cccc(Cl)c2Cl)cc1,100 nM
13,CC1(C)CC(=O)C2=C(C1)OC1=C(C(=O)CC(C)(C)C1)C2c1ccc(OCc2ccccc2Br)cc1,50 nM

# Biological target: T1, Delta-type opioid receptor
# Details: CHO
# Remark: another data set of the same source
row,Structure (SMILES),log(activity)
1,CN1CC[C@]2(c3cccc(O)c3)Cc3nc4ccccc4cc3C[C@H]2C1,0.67
2,C=CCN1C[C@H](C)N([C@H](c2ccc(C(=O)N(CC)CC)cc2)c2cccc(OC)c2)C[C@H]1C,0.56

# Biological target: T1, Delta-type opioid receptor
# Test: Partial agonist activity at human delta opioid receptor expressed in CHO cells after 1 hr by [35S]GTPgammaS binding assay relative to SNC80
# Assay type: functional, cell-based
# Details: not given
row,Structure (SMILES),Activity
1,CN1CC[C@]2(c3cccc(O)c3)Cc3nc4ccccc4cc3C[C@H]2C1,84%

# Biological target: T1, Delta-type opioid receptor
# Details: CHO
# Remark: another data set of the same source
row,Structure (SMILES),log(activity)
1,C=CCN1C[C@H](C)N([C@H](c2ccc(C(=O)N(CC)CC)cc2)c2cccc(OC)c2)C[C@H]1C,0.66
